Test results: publication PMC3836752 (Organic letters, 2013)
pKd: −log10 of the molar value.

Experiments:
[1] = biological target: T1, BamL (Bacillus velezensis, UniProt D3VMM1); assay: ITC binding assay with BamL; conditions: for pKd: BamL
T1 sequence (D3VMM1 1-270): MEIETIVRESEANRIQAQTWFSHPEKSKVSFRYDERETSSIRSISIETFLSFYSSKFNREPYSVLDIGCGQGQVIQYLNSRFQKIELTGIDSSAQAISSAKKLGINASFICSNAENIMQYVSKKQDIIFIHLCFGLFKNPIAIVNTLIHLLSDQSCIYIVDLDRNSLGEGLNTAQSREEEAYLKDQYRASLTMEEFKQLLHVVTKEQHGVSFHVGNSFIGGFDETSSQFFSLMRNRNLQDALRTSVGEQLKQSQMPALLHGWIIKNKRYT
How it was run: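 Test compounds were titrated with BamL by isothermal titration calorimetry. The binding isotherms were fitted to give Kd and thermodynamic binding parameters. The same titration was applied to a minimal arginine amide ligand.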

[2] = biological target: T1, BamL; assay: BamL methylation assay, ESI-MS endpoint / LC-MS; assay type: biochemical; conditions: for conversion into dimethylated product / dimethylation by BamL: condition A: 16 h endpoint assay, BamL in the presence of SAM, ESI-MS/HRMS and LC-MS
How it was run: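 Test compounds were incubated with BamL and scored as substrates by conversion of starting material. Two conditions were used: a standard assay, and a more stringent 1 h assay (condition B) with lower enzyme and substrate concentrations for finer resolution of substrate efficiency.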

[3] = biological target: T1, BamL; conditions: cited from earlier work; for processing by BamL: Arg-containing tetrapeptides as substrate mimics
[4] = system: Bacillus anthracis; conditions: against Bacillus anthracis; ref 1b; cited from earlier work

Row | Compound | pKd [1] | conversion into dimethylated product [2] | dimethylation by BamL [2] | processing by BamL [3] | also measured
1 | C=CCOC(=O)c1csc([C@@H](N)CCCNC(=N)N)n1 [compound 2] | 5.66 | left detectable levels of unconverted starting material | dimethylated by BamL | – | increase in affinity for BamL versus 17 (2 vs. 17) ([1]; addition of a single thiazole to Arg-NH2): two orders of magnitude
2 | N=C(N)NCCC[C@H](N)C(N)=O [compound 17, Arg-NH2] | – | – | – | – | conversion to (CH3)2-Arg-NH2 by BamL [3]: inefficiently converted
3 | RGGG | – | – | – | unprocessed by BamL | –
4 | plantazolicin [PZN] | – | – | – | – | antibacterial action [4]: highly discriminating antibacterial action against Bacillus anthracis
5 | CCOC(=O)c1csc(-c2nc(-c3csc([C@@H](N)CCCNC(=N)N)n3)oc2C)n1 [compound 3] | 5.77 | full conversion | dimethylated by BamL | – | affinity for BamL relative to monoazole 2 [1]: marginally higher affinity; thermodynamic origin of stronger interaction compared to 2 ([1]; analysis of Gibbs free energy terms, 3 compared to 2): primarily entropically driven; processing by BamL compared to 2 ([2]; 3 compared to 2, differences in affinity not solely responsible): enhanced processing; conversion into dimethylated product (reaction completeness) ([2]; condition B: more stringent 1 h assay, lower concentrations of enzyme and substrate, ESI-MS): nearly complete; reaction efficiency with BamL ([2]; three azole rings compared with one azole, conditions A and B): reaction efficiency increases substantially
6 | RAAA | – | – | – | unprocessed by BamL | –
